The subject of one assay is Pichia kudriavzevii. Description: Antifungal activity against Candida krusei. In kind it is functional. Particulars: 6258. In short, it runs like this: (§1)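 Broth microdilution per NCCLS M27-A in RPMI 1640 buffered with 0.165 M MOPS, pH 7. Strains were C. albicans CA-6 (vaginal clinical isolate) and C. krusei ATCC 6258. Inocula came from 24 h cultures on Sabouraud dextrose agar at 28 °C, washed in saline and counted by hemocytometer. Serial dilutions ran 0.9–500 µg/mL. MIC was the lowest concentration giving 80% turbidity reduction versus drug-free control.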

In a further assay the test system is Candida albicans. Description: Antifungal activity against Candida albicans. In kind it is functional. The conditions noted are these: CA-6. In short, it runs like this:
as §1

The test system of assay [1] is Mus musculus. The experiment in a line: Median survival time in mouse at 14 mg/kg/day, ip. Type of assay: functional, CD1. Particulars: route intraperitoneal. In short, it runs like this: (§2)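 Female CD1 mice (8–10 weeks, 25–30 g), 10 per group, infected iv via lateral tail vein with 1×10^5 C. albicans CA-6 cells (24 h Sabouraud culture at 28 °C, saline-washed). Dosing was ip at 14 mg/kg in DMSO/H2O (1:4), 2 h before infection and then daily for 8 days. Median survival time was compared by Mann–Whitney U test, and dead/total was counted at day 30.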

Assay [2] concerns Mus musculus. The experiment in a line: Survival of mouse administered at 14 mg/kg/day, ip. The conditions noted are these: route intraperitoneal. Type of assay: functional, CD1. The essentials: as §2

Data on nine molecules can be found in ChEMBL document CHEMBL1141215, “Design, synthesis, and microbiological evaluation of new Candida albicans CYP51 inhibitors” (2005).

SMILES strings stand for the structures. ≈ marks a conversion by molar mass, not a printed value. Where only a bound is given, the exact number is not on record here.

For orientation: MIC means the least concentration at which growth counts as inhibited. Lower therefore signals a more susceptible organism. Consider `CN1C(=O)CSc2ccc(C(O)Cn3ccnc3)cc21` (stereo not drawn), for which the values for the MIC against Pichia kudriavzevii and in the assay with Candida albicans were 250 µg/mL (≈ 864 µM) and 62.5 µg/mL (≈ 216 µM), respectively.

On to `CCCCOC1Oc2ccc(C(O)Cn3ccnc3)cc2N(C)C1=O` (stereo not drawn), for which the MIC against Pichia kudriavzevii was 31.2 µg/mL (≈ 90.3 µM); in the assay on Candida albicans, 125 µg/mL (≈ 362 µM). This molecule also had an MST in the assay on Mus musculus [1] of 12 days. The molecule also displayed a Survival in the assay with Mus musculus [2] of 4 days.

Consider `OC(Cn1cncn1)(Cn1cncn1)c1ccc(F)cc1F` [FLUCONAZOLE], for which the figures for the MIC against Pichia kudriavzevii and in the assay on Candida albicans were 62.5 µg/mL (≈ 204 µM) and below 1.8 µg/mL, respectively. Besides, the MST in the assay with Mus musculus [1] was above 30 days. This molecule had a Survival in the assay with Mus musculus [2] of 23 days.

In the case of `CCCCC1Sc2ccc(C(O)Cn3ccnc3)cc2N(C)C1=O` (stereo not drawn), the MIC in the assay on Pichia kudriavzevii is 250 µg/mL (≈ 724 µM); with Candida albicans, 31.2 µg/mL (≈ 90.3 µM). The same molecule registered an MST in the assay on Mus musculus [1] of 14 days. Further, the Survival in the assay with Mus musculus [2] was 9 days.

On to `CN1C(=O)COc2ccc(C(Cn3ccnc3)OCc3ccc(Cl)cc3)cc21` (stereo not drawn), for which the MIC with Pichia kudriavzevii was 15.6 µg/mL (≈ 39.2 µM); with Candida albicans, 7.8 µg/mL (≈ 19.6 µM).

In the case of `CN1C(=O)COc2ccc(C(O)Cn3ccnc3)cc21` (stereo not drawn), the minimal inhibitory concentration (MIC) came out at 31.2 µg/mL (≈ 114 µM) against Pichia kudriavzevii and 250 µg/mL (≈ 915 µM) in the assay on Candida albicans.

Turning to `CCCCOC1Sc2ccc(C(O)Cn3ccnc3)cc2N(C)C1=O` (stereo not drawn), the figures for the MIC against Pichia kudriavzevii and against Candida albicans were 125 µg/mL (≈ 346 µM) and 31.2 µg/mL (≈ 86.3 µM), respectively. The molecule also showed an MST in the assay with Mus musculus [1] of 14 days. In addition, the Survival with Mus musculus [2] is 9 days.

Take `CN1C(=O)CSc2ccc(C(Cn3ccnc3)OCc3ccc(Cl)cc3)cc21` (stereo not drawn): the MIC is 15.6 µg/mL (≈ 37.7 µM) in the assay on Pichia kudriavzevii and below 1.8 µg/mL in the assay on Candida albicans.

With `CCCCC1Oc2ccc(C(O)Cn3ccnc3)cc2N(C)C1=O` (stereo not drawn), the minimal inhibitory concentration (MIC) against Pichia kudriavzevii and in the assay with Candida albicans was 125 µg/mL (≈ 379 µM) in each case. Further, in the assay on Mus musculus [1], the MST turned out to be 14 days. This molecule came in with a Survival in the assay on Mus musculus [2] of 9 days.
